An excerpt weighted towards active compounds, which were near 3.4% of everything screened.
E-sel inducer: E-selectin induction on HUVECs; P16581; HUVEC E-selectin immunofluorescence imaging; normalized: neutral wells 0, TNF-alpha wells 100; activation, % at 7.58 µM; actives 0.37% (n = 260,000);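 active means mean E-selectin-positive cell signal at least 10% of the positive control, reached in at least 60% of replicates, without over 20% cell loss; inconclusive means no rule given, readout overlaps actives, possibly toxicity-flagged; inactive means the rest, including those meeting only one limit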
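Read-out: % PE-positive cells | Test system: HUVEC | Doses: One compound dose added by pin transfer | Buffer or medium: EGM-2 over gelatin coat | Signal: Immunofluorescence imaging | Benchmarks: TNF-alpha, DMSO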
SIRT5 inh: blocks human SIRT5 desuccinylation of peptide | Q9NXA8 | Purified SirT5, succinyl-peptide AMC, trypsin-coupled fluorescence | inhibition, % at 15 µM | actives 1.1% (n = 330,000) | AID 652115; in the data active means inhibition above about 15%; inconclusive means no clear call, values can overlap the other calls
MLL AF4-AF9 inh: inhibitors of human MLL-AF4/AF9 interaction. inhibition, % at 10 µM. actives 0.47% (n = 350,000). AlphaScreen, biotin-AF4 peptide binding to FLAG-AF9. AID 651704;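 active means every replicate reaching a set inhibition limit, whatever the replicate mean, cut at about 25% in these data; inconclusive means mean inhibition reaches that limit but some replicates miss it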;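 further: 0% = plate neutral control median and 100% = total signal loss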
Target sequence (P42568 whole entry, looked up): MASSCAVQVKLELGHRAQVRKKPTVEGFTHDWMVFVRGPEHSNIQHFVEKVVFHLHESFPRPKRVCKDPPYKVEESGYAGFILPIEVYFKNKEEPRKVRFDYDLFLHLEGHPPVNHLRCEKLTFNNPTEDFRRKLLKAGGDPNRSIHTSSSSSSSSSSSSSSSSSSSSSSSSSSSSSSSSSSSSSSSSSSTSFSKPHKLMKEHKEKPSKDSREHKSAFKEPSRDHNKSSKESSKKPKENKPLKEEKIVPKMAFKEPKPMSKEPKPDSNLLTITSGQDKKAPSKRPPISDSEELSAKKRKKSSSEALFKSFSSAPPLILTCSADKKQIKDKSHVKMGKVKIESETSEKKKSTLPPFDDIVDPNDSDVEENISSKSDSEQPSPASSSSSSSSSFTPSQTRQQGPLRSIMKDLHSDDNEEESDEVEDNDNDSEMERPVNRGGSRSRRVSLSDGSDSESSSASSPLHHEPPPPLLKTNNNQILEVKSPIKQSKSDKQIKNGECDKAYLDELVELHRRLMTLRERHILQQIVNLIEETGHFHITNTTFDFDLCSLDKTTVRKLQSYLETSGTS
Ecoli rRNA inh: inhibitors of bacterial rRNA selective over humanized ribosomes; GFP signal change (wild-type ribosome), % (test concentration not listed); E. coli WT GFP vs humanized-ribosome RFP mutants, fluorescence, 24 h; active compounds read low; DMSO median 0, no signal -100; actives 1.6% (n = 350,000);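 active means significant combined selectivity score with lowered wild-type GFP, culture density cut under 30%, mutant RFP and density less affected; inactive means any of these conditions unmet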
ERAP1 inh: blocks human ERAP1 aminopeptidase activity | Q9NZ08 | recombinant ERAP1, Leu-AMC fluorescence, 60 min | inhibition, % at 10.7 µM | actives 0.15% (n = 340,000) | AID 652197;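 active means mean replicate inhibition of at least 30%, or all replicates individually reaching that 30% level; inactive means mean below 30% and not every replicate reaching it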;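 further: 0% = neutral control wells and 100% = L-leucinethiol positive control wells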
S100A4 MyoIIA: S100A4-myosin IIA interaction inhibition. P26447. S100A4/TAMRA-MyoIIA peptide fluorescence polarization. inhibition, % at 10.7 µM. actives 0.14% (n = 360,000);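 active means mean inhibition of at least 70% across replicates, with every replicate also reaching that level; inconclusive means mean inhibition reaches 70% but some replicates fall short; inactive means mean inhibition below 70%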
Target sequence (P26447 whole entry, looked up): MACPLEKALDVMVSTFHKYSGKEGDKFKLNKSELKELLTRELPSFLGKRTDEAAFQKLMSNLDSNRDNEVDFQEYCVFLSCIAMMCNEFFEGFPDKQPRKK
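Test system – S100A4 monomer (human) · Compound – single-point compound testing · Schedule – 5 min incubation before reading · Probe or stimulus – TAMRA-labelled myosin IIA heavy-chain peptide probe, 5 nM · Benchmarks – neutral control DMSO, positive control TFP · Medium – Calcium-containing HEPES buffer, pH 7.2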
* hit, by the source's call; ? = inconclusive; · = no result shown.

SMILES | E-sel inducer | SIRT5 inh | MLL AF4-AF9 inh | Ecoli rRNA inh | ERAP1 inh | S100A4 MyoIIA
CCOC(=O)C1CCN(C2=C(NS(=O)(=O)c3ccc(Br)cc3)C(=O)c3ccccc3C2=O)CC1 | · | 23* | 39* | -38* | 3 | 0
C[C@H](CO)N1C[C@H](C)[C@@H](CN(C)Cc2cccc(F)c2)Oc2cc(C#Cc3ccccn3)ccc2S1(=O)=O | 0 | -1 | -3 | -1 | 1 | -11
O=[N+]([O-])c1ccc(NC(=S)N2CCc3ccccc32)cc1 | 0 | 2 | 6 | -19* | 3 | 0
COc1cc(C(=O)NNC(=O)C2CCC2)cc(OC)c1OC | · | 25* | 2 | 4 | -3 | -2
COC(=O)[C@]12CCCCC=C1N(Cc1ccc(Cl)cc1Cl)C(=O)[C@H](CC(=O)NCc1cccc(C(F)(F)F)c1)C2 | 0 | 20* | 0 | 2 | 0 | -2
COc1ccccc1N(CC(=O)NCCSCc1ccccc1)S(=O)(=O)c1ccc(C)cc1 | · | -4 | -3 | 2 | -3 | -3
COc1ccc(S(=O)(=O)Nc2ccc3c(c2)C(=O)N([C@@H](C)CO)C[C@@H](C)[C@@H](CN(C)C(=O)Nc2cccc4ccccc24)O3)cc1 | 53* | 3 | 0 | -3 | -1 | -2
Cc1noc(C)c1NC(=O)Nc1cccc2c1O[C@H](CN(C)C(=O)Nc1ccc(F)cc1)[C@H](C)CN([C@H](C)CO)C2=O | 0 | · | · | 0 | · | ·
Cc1cccc(OCC(=O)NNC(=O)C2CCCCC2C(=O)O)c1 (centres undefined) | 1 | 37* | -8 | 14 | -2 | 1
Cc1noc(C)c1NC(=O)N(C)C[C@H]1OCCCC[C@H](C)Oc2ccc(NC(=O)Cc3ccccc3)cc2C(=O)N([C@@H](C)CO)C[C@H]1C | 0 | -7 | -2 | 0 | 1 | 12
NC(=O)NCC#Cc1ccc2c(c1)[C@]1(C(=O)N2)[C@H](c2ccccc2OCCO)N2[C@H](c3ccccc3)[C@H](c3ccccc3)OC(=O)[C@H]2[C@@H]1C(=O)N1CCCCCCC1 | · | 9 | 3 | · | 0 | 11
CO[C@H]1CC[C@@H]2CCN(C)C(=O)C[C@@H](c3ccccc3)CN(C)C(=O)c3cc(C#N)ccc3OC[C@H]1O2 | 0 | -3 | 0 | 2 | 6 | 3
O=C(NCc1ccc2c(c1)OCO2)C(=O)NCC1OCCN1S(=O)(=O)c1ccc(Cl)cc1 (centres undefined) | · | 22* | -2 | 11 | 1 | -17
COc1ccc(NC(=S)NNC(=S)Nc2cccc(C(F)(F)F)c2)cc1 | 1 | 1 | 7 | -24* | · | -3
COc1cccc(NC(=O)N(C)C[C@@H]2Oc3cc(C#Cc4ccccc4)ccc3S(=O)(=O)N([C@H](C)CO)C[C@H]2C)c1 | 1 | 19* | 0 | 2 | -1 | -18
C[C@@H]1CN([C@@H](C)CO)C(=O)c2cc(-c3ccccc3)cnc2O[C@H]1CN(C)C(=O)Nc1ccc2c(c1)OCO2 | 0 | -1 | 4 | -1 | 2 | 13
C[C@H]1CN([C@@H](C)CO)C(=O)c2cccc(NC(=O)c3ccncc3)c2O[C@@H]1CN(C)S(=O)(=O)c1ccccc1 | 3 | · | -3 | -1 | 5 | -1
O=S(=O)(Nc1cccc2[nH]ncc12)c1cccs1 | 33* | -4 | -1 | 12 | -4 | -12
Cc1ccc(CN2CCN(/N=C\c3cccc([N+](=O)[O-])c3)CC2)cc1 | -5 | 0 | 15 | -25* | -2 | -3
Cc1cc(C)cc(Nc2cc(C)nc3nc(C)nn23)c1 | 0 | 16* | -3 | -2 | -1 | 0
COc1ccccc1CNC(=O)c1ccc(NS(=O)(=O)c2cccs2)cc1 | 0 | 2 | -1 | 7 | 0 | 3
O=C1ON=C(c2ccccc2[N+](=O)[O-])/C1=C/c1cccc([N+](=O)[O-])c1O | · | 3 | -4 | 11 | 65* | 4
COc1ccc(OC)c(NC(=O)CSc2nnc(CNC(=O)c3cc(OC)c(OC)c(OC)c3)o2)c1 | · | -1 | 0 | 5 | -6 | -3
CC1Cc2ccccc2N1CC(=O)Nc1ccc(S(=O)(=O)N(C)C)cc1 (centres undefined) | 1 | -3 | -7 | 6 | -1 | 0
O=C(O)/C=C/C(=O)Nc1ccc(Cc2ccc(NC(=O)/C=C/C(=O)O)cc2)cc1 | 0 | 22* | -1 | -8 | 4 | -3
SMILES | E-sel inducer | SIRT5 inh | MLL AF4-AF9 inh | Ecoli rRNA inh | ERAP1 inh | S100A4 MyoIIA
CCCc1c(C(=O)NNc2ccccc2OC)cnn1-c1ccccc1 | 0 | 1 | -9 | -23* | 4 | -16
CCCNC(=O)C[C@@H]1C[C@H]2c3cc(NC(=O)c4ccc5c(c4)OCO5)ccc3O[C@H]2[C@H](CO)O1 | 0 | · | · | -4 | · | ·
CCOC(=O)N1CCN(S(=O)(=O)c2ccc3c(c2)CC(C)N3C(C)=O)CC1 (centres undefined) | · | -2 | 1 | -46* | 3 | -3
O=C(NC1CCCC1)N1CC(=O)N2[C@H](CO)[C@H](c3ccc(-c4cccc(F)c4)cc3)[C@@H]2C1 | 1 | -13 | 0 | -7 | 5 | -5
C[C@@H]1CN([C@H](C)CO)C(=O)c2cc(NS(=O)(=O)c3cn(C)cn3)ccc2O[C@@H]1CN(C)C(=O)Nc1ccc2c(c1)OCO2 | 62* | 6 | -2 | 4 | 0 | -21
COc1ccccc1NCC(=O)NNC(C)C(=O)Nc1cccc(Cl)c1 (centres undefined) | 0 | -1 | 3 | -32* | 1 | 2
Cc1noc(C)c1S(=O)(=O)Nc1ccc2c(c1)C(=O)N([C@H](C)CO)C[C@H](C)[C@H](CN(C)C(=O)CCC(F)(F)F)OCCCC[C@@H](C)O2 | 0 | 4 | 5 | 2 | -2 | 5
C[C@H]1CN([C@@H](C)CO)C(=O)c2cccc(NC(=O)C3CCOCC3)c2O[C@H]1CN(C)Cc1ccc(Oc2ccccc2)cc1 | ? | -1 | -16 | -5 | -1 | 0
COc1cc(CNc2ncc(-c3ccc(Br)cc3)n2C)cc(OC)c1O | · | -7 | 25* | 2 | -3 | -6
COc1cccc(NC(=O)N2CC(=O)N3[C@H](CO)[C@@H](c4ccc(C#CC5CCCC5)cc4)[C@@H]3C2)c1 | -1 | 9 | 3 | 1 | 1 | -13
COc1cnn(-c2ccccc2)c(=O)c1OC | · | -3 | -9 | 2 | · | 4
CCCCCCCNC(=O)C1(CC2CC(c3cccc(Br)c3)=NO2)CCN(C(=O)CCCCCBr)CC1 (centres undefined) | 0 | · | -1 | -20* | -1 | 0
N#Cc1ccccc1Sc1ccccc1C(=O)NCC(c1ccco1)N1CCCC1 (centres undefined) | · | 4 | 27* | 1 | 1 | -7

Compound activity (PubChem)
